Eight compounds from ChEMBL document CHEMBL1781906, “New quinolin-4-yl-1,2,3-triazoles carrying amides, sulphonamides and amidopiperazines as potential antitubercular agents” (2011) can be followed below.

Converted amounts (≈) assume the structure as drawn.

What all share (assay type): functional
One test deals with Pseudomonas aeruginosa. Nature of the test: Antibacterial activity against Pseudomonas aeruginosa ATCC 27853 after 18 to 24 hrs by […].
Test [1] deals with Mycobacterium tuberculosis. The test can be described thus: Antimycobacterial activity against Mycobacterium tuberculosis H37Rv ATCC 27294 assessed as inhibition of bacterial growth at 1 to 100 ug/ml after 7 days by resazurin method. The procedure, abridged: (§1)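 H37Rv was grown in Middlebrook 7H9 broth with 10% OADC, diluted to McFarland 2 in the same medium, and added to fresh medium in 96-well plates with compound. Compounds were tested at 1, 10 and 100. The dye turned pink in controls after […] at 37 °C.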
For orientation: Alamar Blue is a resazurin reagent that responds to reducing activity.

In the next test the test system is Klebsiella pneumoniae. The test can be described thus: Antibacterial activity against Klebsiella pneumoniae after 18 to 24 hrs by […].
In a further test the test system is Staphylococcus aureus. Nature of the test: Antibacterial activity against Staphylococcus aureus ATCC 25923 after 18 to 24 hrs by serial plate dilution method.
A further test relates to Escherichia coli. The test can be described thus: Antibacterial activity against Escherichia coli ATCC 25922 after 18 to 24 hrs by […].
The test system of a further test is Streptococcus pyogenes. The test can be described thus: Antibacterial activity against Streptococcus pyogenes after 18 to 24 hrs by serial plate dilution method.
In test [2] the test system is Mycobacterium tuberculosis. Nature of the test: Antimycobacterial activity against Mycobacterium tuberculosis H37Rv ATCC 27294 after 7 days by resazurin method. As to conditions: H37Rv ATCC 27294, 168 h. The procedure, abridged: as §1
In test [3] the test system is Mycolicibacterium fortuitum. Nature of the test: Antimycobacterial activity against Mycobacterium fortuitum ATCC 19542 after 7 days by resazurin method. Particulars: ATCC 19542, 168 h. The procedure, abridged: (§2)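 MIC was determined by resazurin microplate assay. Resazurin turns from blue to pink when reduced by viable cells, and wells with no colour change were scored as inhibited. Isoniazid and rifampicin were reference drugs.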

In test [4] the test system is Mycolicibacterium smegmatis. The test can be described thus: Antimycobacterial activity against Mycobacterium smegmatis ATCC 19420 after 7 days by resazurin method. As to conditions: ATCC 19420, 168 h. The procedure, abridged:
as §2

What is called MIC is the least concentration at which growth counts as inhibited. As for `COc1ccc2nc(C)cc(-n3cc(CN4CCN(C(=O)C5CCC5)CC4)nn3)c2c1`, the minimal inhibitory concentration (MIC) is 0.8 µg/mL (≈ 1.9 µM) against Pseudomonas aeruginosa; 3.12 µg/mL (≈ 7.42 µM) against Klebsiella pneumoniae; 1.6 µg/mL (≈ 3.8 µM) with Staphylococcus aureus; 1.6 µg/mL (≈ 3.8 µM) against Escherichia coli; 1.6 µg/mL (≈ 3.8 µM) against Streptococcus pyogenes; 10 µg/mL (≈ 23.8 µM) in test [2]. In addition, the minimum inhibitory concentration (MIC) in [3] and in [4] was 100 µg/mL (≈ 238 µM) each time. Moreover, the “inhibition (INH)” value in test [1] was determined as 90%.
As for `COc1ccc2nc(C)cc(-n3cc(CNC(=O)C4CC4)nn3)c2c1`, the MIC in the test on Pseudomonas aeruginosa amounted to 1.6 µg/mL (≈ 4.74 µM); with Klebsiella pneumoniae, 0.2 µg/mL (≈ 0.593 µM); in the test on Staphylococcus aureus it was 0.4 µg/mL (≈ 1.19 µM); in the test on Escherichia coli, 0.4 µg/mL (≈ 1.19 µM); against Streptococcus pyogenes, 0.4 µg/mL (≈ 1.19 µM); in [2], 1 µg/mL (≈ 2.96 µM). Further, the minimal inhibitory concentration (MIC) in test [3] and in [4] was 100 µg/mL (≈ 296 µM) in each case. The “inhibition (INH)” value in test [1] came to 90%.
As for `COc1ccc(C(=O)NCc2cn(-c3cc(C)nc4ccc(OC)cc34)nn2)cc1`, the MIC turned out to be 0.4 µg/mL (≈ 0.991 µM) against Pseudomonas aeruginosa; 0.1 µg/mL (≈ 0.248 µM) against Klebsiella pneumoniae; 0.8 µg/mL (≈ 1.98 µM) against Staphylococcus aureus; 0.1 µg/mL (≈ 0.248 µM) in the test with Escherichia coli; 0.4 µg/mL (≈ 0.991 µM) with Streptococcus pyogenes; 0.625 µg/mL (≈ 1.55 µM) in test [2]. Besides, the results for the MIC in test [3] and in [4] were 10 µg/mL (≈ 24.8 µM) and 5 µg/mL (≈ 12.4 µM), respectively. Further, in test [1], the “inhibition (INH)” value came to 95%.
As for `COc1ccc2nc(C)cc(-n3cc(CN4CCN(C(=O)c5ccccc5F)CC4)nn3)c2c1`, the MIC was found to be 3.12 µg/mL (≈ 6.78 µM) in the test on Pseudomonas aeruginosa; 1.6 µg/mL (≈ 3.47 µM) in the test with Klebsiella pneumoniae; 0.8 µg/mL (≈ 1.74 µM) against Staphylococcus aureus; 1.6 µg/mL (≈ 3.47 µM) against Escherichia coli; 0.4 µg/mL (≈ 0.869 µM) with Streptococcus pyogenes; 1 µg/mL (≈ 2.17 µM) in test [2]. Besides, the MIC in test [3] came out at 100 µg/mL (≈ 217 µM); in test [4], 5 µg/mL (≈ 10.9 µM). In addition, in test [1], the “inhibition (INH)” value came out at 90%.
`CCc1ccc(C(=O)NCc2cn(-c3cc(C)nc4ccc(OC)cc34)nn2)cc1`: the MIC against Pseudomonas aeruginosa was 6.25 µg/mL (≈ 15.6 µM); against Klebsiella pneumoniae, 3.12 µg/mL (≈ 7.77 µM); against Staphylococcus aureus, 3.12 µg/mL (≈ 7.77 µM); against Escherichia coli, 3.12 µg/mL (≈ 7.77 µM); against Streptococcus pyogenes it was 3.12 µg/mL (≈ 7.77 µM); in test [2] it was 100 µg/mL (≈ 249 µM). For the same compound, the MIC in test [3] and in [4] was 100 µg/mL (≈ 249 µM) in each case. The “inhibition (INH)” value in test [1] came out at 80%.
Consider `COc1ccc2nc(C)cc(-n3cc(CNC(C)=O)nn3)c2c1`, for which the MIC stood at 0.2 µg/mL (≈ 0.642 µM) in the test on Pseudomonas aeruginosa; 0.1 µg/mL (≈ 0.321 µM) in the test on Klebsiella pneumoniae; 0.4 µg/mL (≈ 1.28 µM) in the test with Staphylococcus aureus; 0.1 µg/mL (≈ 0.321 µM) in the test with Escherichia coli; 0.2 µg/mL (≈ 0.642 µM) against Streptococcus pyogenes; 0.625 µg/mL (≈ 2.01 µM) in [2]. The MIC in test [3] and in test [4] was 10 µg/mL (≈ 32.1 µM) each time. Moreover, the “inhibition (INH)” value in test [1] came to 95%.
Take `COc1ccc2nc(C)cc(-n3cc(CNC(=O)c4ccccc4F)nn3)c2c1`: the MIC against Pseudomonas aeruginosa worked out at 0.4 µg/mL (≈ 1.02 µM); in the test with Klebsiella pneumoniae, 0.2 µg/mL (≈ 0.511 µM); against Staphylococcus aureus, 0.8 µg/mL (≈ 2.04 µM); in the test on Escherichia coli, 0.4 µg/mL (≈ 1.02 µM); against Streptococcus pyogenes, 0.2 µg/mL (≈ 0.511 µM); in test [2], 1 µg/mL (≈ 2.55 µM). For the same compound, the MIC in test [3] and in [4] was 100 µg/mL (≈ 255 µM) throughout. In addition, the “inhibition (INH)” value in [1] is 90%.
`COc1ccc(S(=O)(=O)NCc2cn(-c3cc(C)nc4ccc(OC)cc34)nn2)cc1`: the minimal inhibitory concentration (MIC) with Pseudomonas aeruginosa turned out to be 1.6 µg/mL (≈ 3.64 µM); with Klebsiella pneumoniae, 1.6 µg/mL (≈ 3.64 µM); in the test on Staphylococcus aureus, 6.25 µg/mL (≈ 14.2 µM); in the test on Escherichia coli, 3.12 µg/mL (≈ 7.1 µM); in the test with Streptococcus pyogenes, 1.6 µg/mL (≈ 3.64 µM); in test [2], 0.625 µg/mL (≈ 1.42 µM). Further, the MIC in test [3] and in test [4] was 10 µg/mL (≈ 22.8 µM) throughout. Besides, the “inhibition (INH)” value in test [1] worked out at 90%.
